Assay results as given in ChEMBL document CHEMBL1765048 (J Med Chem, 2011).
Calls of active or inactive are those of the source. The rule behind the calls is not given here.

Experiments:
Homo sapiens = species on record: Homo sapiens; experiment: Selectivity ratio of Ki for human dopamine D3 receptor V2.61F mutant to Ki for wild type human dopamine D3 receptor
D(3) dopamine receptor [1] = target: T1, D(3) dopamine receptor (Homo sapiens, UniProt P35462); experiment: Displacement of [3H]spiperone from wild type human dopamine D3 receptor expressed in HEK293 cells after 60 mins; assay type: cell-based
T1 sequence (P35462 whole entry): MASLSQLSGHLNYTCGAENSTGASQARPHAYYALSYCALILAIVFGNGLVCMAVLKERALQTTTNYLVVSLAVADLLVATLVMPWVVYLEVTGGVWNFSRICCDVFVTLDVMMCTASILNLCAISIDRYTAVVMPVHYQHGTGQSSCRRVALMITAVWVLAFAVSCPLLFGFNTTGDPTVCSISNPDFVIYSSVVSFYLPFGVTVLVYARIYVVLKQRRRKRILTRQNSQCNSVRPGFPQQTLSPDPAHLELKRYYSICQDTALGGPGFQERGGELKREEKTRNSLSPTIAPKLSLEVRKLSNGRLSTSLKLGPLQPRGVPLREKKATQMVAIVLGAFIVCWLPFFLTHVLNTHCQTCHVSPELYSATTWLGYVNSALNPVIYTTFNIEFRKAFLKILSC
In short: (§1)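 Membranes from HEK293 cells transiently transfected with wild-type or mutant D3 were harvested at 48 h. KD and Bmax were set by [3H]spiperone saturation. Competition at 20-200 μg/mL protein for 1 h at 37 °C, ended by filtration on PEI-soaked GF/B filters, then scintillation counting. Ki by Cheng-Prusoff as mean ± SEM of 3-12 experiments in triplicate.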

D(3) dopamine receptor [2] = target: D(3) dopamine receptor (Homo sapiens, UniProt P35462, V87F); experiment: Displacement of [3H]spiperone from human dopamine D3 receptor V2.61F mutant expressed in HEK293 cells after 60 mins; assay type: cell-based; in short: as §1
D(3) dopamine receptor (Homo sapiens, UniProt P35462, V87F), sequence (P35462 as listed by the source V87F): as the sequence (P35462 whole entry) above, with G9S, V87F counted along it

D(3) dopamine receptor [3] = target: T1, D(3) dopamine receptor; experiment: Displacement of [3H]spiperone from human dopamine D3 receptor H6.55A mutant expressed in HEK293 cells after 60 mins
D(2) dopamine receptor [4] = target: T2, D(2) dopamine receptor (Homo sapiens, UniProt P14416); experiment: Agonist activity at human dopamine D2long receptor expressed in HEK293 cells co-expressing Galphao1 assessed as incorporation of [35S]GTPgammaS into Galphao1 after 30 mins by scintillation counting; assay type: functional, cell-based
T2 sequence (P14416 whole entry): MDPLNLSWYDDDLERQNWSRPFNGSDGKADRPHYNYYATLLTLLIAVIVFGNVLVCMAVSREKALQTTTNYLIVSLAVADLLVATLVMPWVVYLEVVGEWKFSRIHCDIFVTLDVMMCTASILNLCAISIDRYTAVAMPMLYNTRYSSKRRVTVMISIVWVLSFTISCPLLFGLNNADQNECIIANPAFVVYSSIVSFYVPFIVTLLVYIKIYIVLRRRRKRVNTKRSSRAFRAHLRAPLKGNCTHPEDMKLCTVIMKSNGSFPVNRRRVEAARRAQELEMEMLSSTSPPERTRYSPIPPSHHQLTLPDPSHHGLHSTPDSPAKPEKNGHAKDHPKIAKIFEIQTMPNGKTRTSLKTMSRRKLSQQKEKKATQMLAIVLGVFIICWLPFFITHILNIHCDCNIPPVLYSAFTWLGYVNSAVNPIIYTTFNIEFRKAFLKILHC
In short: (§2)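 Membranes from HEK293 cells transiently co-transfected with D2long and PTX-insensitive Gαo (receptor 1500 ± 50 fmol/mg), harvested 48 h post-transfection. Buffer: 20 mM Hepes, 10 mM MgCl2, 100 mM NaCl, 70 mg/L saponin, pH 7.4. Membranes (30-50 μg/mL protein), compound and 10 μM GDP preincubated 30 min at 37 °C, then 0.10 nM [35S]GTPγS added for 30 min at 37 °C. Reaction stopped by filtration and bound counts read.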

D(3) dopamine receptor [5] = target: T1, D(3) dopamine receptor; experiment: Agonist activity at human dopamine D3 receptor expressed in HEK293 cells co-expressing Galphao1 assessed as incorporation of [35S]GTPgammaS into Galphao1 after 30 mins by scintillation counting; assay type: functional, cell-based
In short: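 Membranes from HEK293 cells transiently transfected with D3 plus PTX-insensitive Gαo; expression 1100 fmol/mg. Buffer: 20 mM Hepes, 10 mM MgCl2, 100 mM NaCl, 70 mg/L saponin, pH 7.4. Membranes at 30-50 μg/mL, with compound and 10 μM GDP, preincubated 30 min at 37 °C. Then 0.10 nM [35S]GTPγS added for 30 min at 37 °C. Filtration, scintillation counting.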

D(3) dopamine receptor [6] = target: T1, D(3) dopamine receptor; experiment: Displacement of [3H]spiperone from human dopamine D3 receptor S5.42A mutant expressed in HEK293 cells after 60 mins; assay type: cell-based; in short: as §1
D(2) dopamine receptor [7] = target: T2, D(2) dopamine receptor; experiment: Agonist activity at human dopamine D2long receptor expressed in CHO cells assessed as increase of forskolin-induced cAMP accumulation by bioluminescence assay
D(2) dopamine receptor [8] = target: T2, D(2) dopamine receptor; experiment: Displacement of [3H]7-OH-DPAT from human dopamine D2long receptor expressed in CHO cells after 60 mins; assay type: cell-based
In short: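 CHO membranes stably expressing D2long (200 μg protein/well) incubated with 1.0 nM [3H]7-OH-DPAT for 60 min at 37 °C. […] Ki from Cheng-Prusoff; 3-8 experiments in triplicate.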

D(2) dopamine receptor [9] = target: T2, D(2) dopamine receptor; experiment: Displacement of [3H]spiperone from human dopamine D2long receptor expressed in CHO cells after 60 mins; assay type: cell-based
In short: (§3)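 Incubated 60 min at 37 °C in sodium-free buffer: 50 mM Tris-HCl, 1 mM EDTA, 5 mM MgCl2, 0.1 mM DTT, bacitracin, trypsin inhibitor, pH 7.4. Ki by Cheng-Prusoff; 3-9 experiments in triplicate.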

D(3) dopamine receptor [10] = target: T1, D(3) dopamine receptor; experiment: Agonist activity at human dopamine D3 receptor expressed in CHO cells assessed as induction of [3H]thymidine incorporation after 2 hrs; assay type: functional, cell-based
In short: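 CHO dhfr- cells stably expressing D3 receptor labeled with 0.02 μCi [3H]thymidine per well (specific activity […]) for 2 h after stimulation with compound. […] Operational model used to estimate τ.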

D(3) dopamine receptor [11] = target: D(3) dopamine receptor (Homo sapiens, UniProt P35462, S196A); experiment: Displacement of [3H]spiperone from human dopamine D3 receptor S5.46A mutant expressed in HEK293 cells after 60 mins; assay type: cell-based; in short: as §1
D(3) dopamine receptor (Homo sapiens, UniProt P35462, S196A), sequence (P35462 as listed by the source S196A): as the sequence (P35462 whole entry) above, with G9S, S196A counted along it

D(3) dopamine receptor [12] = target: T1, D(3) dopamine receptor; experiment: Displacement of [3H]spiperone from human dopamine D3 receptor expressed in CHO cells after 60 mins; assay type: cell-based; in short: as §3
D(3) dopamine receptor [13] = target: D(3) dopamine receptor (Homo sapiens, UniProt P35462, D110E); experiment: Displacement of [3H]spiperone from human dopamine D3 receptor D3.32E mutant expressed in HEK293 cells after 60 mins; assay type: cell-based; in short: as §1
D(3) dopamine receptor (Homo sapiens, UniProt P35462, D110E), sequence (P35462 as listed by the source D110E): as the sequence (P35462 whole entry) above, with G9S, D110E counted along it

D(3) dopamine receptor [14] = target: T1, D(3) dopamine receptor; experiment: Displacement of [3H]7-OH-DPAT from human dopamine D3 receptor expressed in CHO cells after 60 mins; assay type: cell-based
D(2) dopamine receptor [15] = target: T2, D(2) dopamine receptor; experiment: Agonist activity at human dopamine D2long receptor expressed in HEK293 cells co-expressing Galphai2 assessed as incorporation of [35S]GTPgammaS into Galphai2 after 30 mins by scintillation counting; assay type: functional, cell-based
In short: as §2, with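 “PTX-insensitive Gαi2” for “PTX-insensitive Gαo”, “(receptor 4900” for “(receptor 1500”, “± 440” for “± 50”, “at 30” for “at 37”, “for 75” for “for 30”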

D(2) dopamine receptor [16] = target: T2, D(2) dopamine receptor; experiment: Agonist activity at human dopamine D2long receptor expressed in CHO cells assessed as induction of [3H]thymidine incorporation after 2 hrs
D(2) dopamine receptor [17] = target: T2, D(2) dopamine receptor; experiment: Displacement of [3H]spiperone from human dopamine D2short receptor expressed in CHO cells after 60 mins; assay type: cell-based; in short: as §3
D(4) dopamine receptor = target: T3, D(4) dopamine receptor (Homo sapiens, UniProt P21917); experiment: Displacement of [3H]spiperone from human dopamine D4.4 receptor expressed in CHO cells after 60 mins; assay type: cell-based; in short: as §3
T3 sequence (P21917 whole entry): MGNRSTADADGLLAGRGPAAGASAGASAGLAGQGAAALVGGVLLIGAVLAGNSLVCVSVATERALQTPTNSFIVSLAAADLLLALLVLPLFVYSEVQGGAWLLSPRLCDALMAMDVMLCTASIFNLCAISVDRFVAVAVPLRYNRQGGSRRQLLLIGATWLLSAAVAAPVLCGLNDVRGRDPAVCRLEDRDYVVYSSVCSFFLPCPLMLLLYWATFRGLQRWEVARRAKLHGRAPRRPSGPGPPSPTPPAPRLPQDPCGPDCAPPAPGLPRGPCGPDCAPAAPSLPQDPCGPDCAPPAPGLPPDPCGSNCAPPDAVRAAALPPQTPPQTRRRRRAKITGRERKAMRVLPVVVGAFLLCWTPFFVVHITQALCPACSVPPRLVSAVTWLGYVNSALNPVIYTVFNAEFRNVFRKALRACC

[18] = Displacement of [3H]prazosin from adrenergic alpha1 receptor in porcine cerebral cortex after 60 mins; assay type: tissue-based, Sus scrofa
D(1A) dopamine receptor = D(1A) dopamine receptor (Sus scrofa, UniProt P50130); experiment: Displacement of [3H]SCH23390 from dopamine D1 receptor in porcine cerebral cortex after 60 mins; assay type: tissue-based
D(1A) dopamine receptor, sequence (P50130 whole entry): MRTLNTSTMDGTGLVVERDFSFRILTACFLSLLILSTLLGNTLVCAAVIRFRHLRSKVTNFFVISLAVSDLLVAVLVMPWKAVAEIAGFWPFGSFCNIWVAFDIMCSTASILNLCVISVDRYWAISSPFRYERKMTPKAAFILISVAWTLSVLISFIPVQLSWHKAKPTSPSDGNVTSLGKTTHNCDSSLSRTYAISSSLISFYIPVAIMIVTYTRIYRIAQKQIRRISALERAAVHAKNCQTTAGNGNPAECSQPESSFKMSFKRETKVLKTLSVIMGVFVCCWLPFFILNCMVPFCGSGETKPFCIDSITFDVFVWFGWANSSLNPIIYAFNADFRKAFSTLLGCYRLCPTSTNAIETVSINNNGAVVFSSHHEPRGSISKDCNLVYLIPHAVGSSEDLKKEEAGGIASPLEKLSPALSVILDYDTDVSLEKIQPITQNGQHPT

D(2) dopamine receptor [19] = target: T2, D(2) dopamine receptor; experiment: Antagonist activity at human dopamine D2long receptor expressed in CHO cells assessed as inhibition of forskolin-induced cAMP accumulation by bioluminescence assay; assay type: functional, cell-based
In short: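 CHO cells stably expressing D2long, seeded at 5000 cells/well 24 h before assay and washed with PBS. Compounds added with 20 μM forskolin in serum-free medium containing 500 μM IBMX and 100 μM Ro 20-1724, pH 7.4, for 15 min at 25 °C. cAMP read by cAMP-Glo luminescence (PKA kinase reaction, then Kinase-Glo).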

Row | SMILES | Ratio Ki (Homo sapiens) | Ki (D(3) dopamine receptor [1]) [nM] | Ki (D(3) dopamine receptor [2]) [nM] | Ki (D(3) dopamine receptor [3]) [nM] | Ki (D(3) dopamine receptor [6]) [nM] | Ki (D(2) dopamine receptor [8]) [nM] | Ki (D(2) dopamine receptor [9]) [nM] | Ki (D(3) dopamine receptor [11]) [nM] | Ki (D(3) dopamine receptor [12]) [nM] | Ki (D(3) dopamine receptor [13]) [nM] | Ki (D(3) dopamine receptor [14]) [nM] | Ki (D(2) dopamine receptor [17]) [nM] | Ki (D(4) dopamine receptor) [nM] | Ki [18] [nM] | Ki (D(1A) dopamine receptor) [nM] | other results
1 | CCCN(CCC)C1Cc2ccccc2C1 | 1.5 | 230 | 350 | – | – | – | – | – | – | – | – | – | – | – | – | –
2 | CCCN(CCCCNC(=O)c1ccc(-c2ccccc2)cc1)[C@H]1CCn2nccc2C1 | 2200 | 0.076 | 170 | 0.98 | 2.3 | 1 | 5.3 | 0.058 | 0.19 | 850 | 0.027 | – | – | – | – | EC50 (D(2) dopamine receptor [4]): 26 nM; EC50 (D(3) dopamine receptor [5]): 0.056 nM; EC50 (D(2) dopamine receptor [7]): 110 nM; EC50 (D(3) dopamine receptor [10]): 0.0028 nM; EC50 (D(2) dopamine receptor [15]): 370 nM; EC50 (D(2) dopamine receptor [16]): 0.51 nM
3 | CCCN(CCCCNC(C)=O)C1Cc2ccccc2C1 | 0.8 | 410 | 330 | – | – | – | – | – | – | – | – | – | – | – | – | –
4 | CCCN(CCC)[C@@H]1CCn2nccc2C1 | – | – | – | – | – | 57000 | 55000 | – | 2100 | – | 4300 | 53000 | 17000 | 2900 | 68000 | –
5 | CCCCC(=O)NCCCCN(CCC)C1Cc2ccccc2C1 | 17 | 44 | 760 | – | – | – | – | – | – | – | – | – | – | – | – | –
6 | CCCN(CCCCNC(=O)c1ccccc1)C1Cc2ccccc2C1 | 93 | 2.7 | 250 | – | – | – | – | – | – | – | – | – | – | – | – | –
7 | CCCN(CCCCNC(=O)c1ccc(-c2ccccc2)cc1)C1CCn2ncc(Cl)c2C1 (centres undefined) | – | – | – | – | – | – | 100 | – | 0.59 | – | – | 43 | 190 | 260 | 3600 | –
8 | CCCN(CCCCNC(=O)c1ccc(-c2ccccc2)cc1)C1CCn2ncc(C=O)c2C1 (centres undefined) | – | – | – | – | – | – | 8400 | – | 39 | – | – | 4700 | 6300 | 3800 | 23000 | –
9 | COc1ccccc1N1CCN(CCCCNC(=O)c2ccc(-c3ccccc3)cc2)CC1 | – | 0.9 | 180 | 0.58 | 2.8 | – | – | 0.16 | 0.22 | 790 | – | – | 27 | 5.6 | 570 | inhibition (D(2) dopamine receptor [19]): Active
10 | CCCN(CCCCNC(=O)c1ccc(-c2ccccc2)cc1)[C@@H]1CCn2nccc2C1 | 190 | 19 | 3700 | 43 | 240 | 49 | 300 | 15 | 15 | 1400 | 6.3 | – | – | – | – | EC50 (D(3) dopamine receptor [5]): 51 nM
11 | CCCN(CCCCNC(=O)c1ccc(-c2ccccc2)cc1)C1Cc2cccn3ncc(c23)C1 (centres undefined) | – | – | – | – | – | – | 270 | – | 0.55 | – | – | 240 | 230 | 86 | 1800 | –
12 | CCCN(CCCCNC(=O)c1ccc(-c2ccccc2)cc1)C1CCn2nccc2C1 (racemic) | – | – | – | – | – | – | 150 | – | 0.71 | – | – | 77 | 59 | 520 | 6800 | –
13 | CCCN(CCC)[C@H]1CCn2nccc2C1 | 2.8 | 150 | 420 | 420 | 840 | 4.6 | 410 | 45 | 31 | 8100 | 14 | 270 | 380 | 5100 | 53000 | –
